Measured values: ChEMBL document CHEMBL4428118, “Optimization of pyrimidinol antioxidants as mitochondrial protective agents: ATP production and metabolic stability” (Bioorg Med Chem, 2016)
The source made the active and inactive calls. The calls are words filed in the database; no cut-off is given here.

How the values were obtained:
GM15850 [1] = experiment: Inhibition of DEM-induced collapse of mitochondrial membrane potential in FRDA patient derived lymphocyte GM15850 assessed as intact mitochondrial membrane potential at 2500 nM pre-incubated for 16 hrs followed by DEM addition for 120 mins by TMRM dye based flow cytometry (reference value: 91.3 %); format: functional, Homo sapiens; parameters: scale not given: the % may be the effect or the level left
Summary of the method: (§1)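 Cells (5 × 10^5) pretreated with or without compound for 16 h, then 5 mM DEM for 120 min. Stained with 250 nM TMRM in PBS with 20 mM glucose, 15 min at 37 °C in the dark. FL2-H read, 10,000 events, % cells with high TMRM uptake (intact potential). FCCP as uncoupler control. Means ± SEM of independent experiments run in duplicate.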

[2] = Stability in bovine liver microsomes assessed as drug recovery at 25 uM after 30 mins in presence of beta-NADPH by HPLC analysis; format: ADME, Bos taurus, Microsome; details: cattle, read-out: Drug recovery
Summary of the method: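 Freshly prepared bovine liver microsomes at 1 mg/mL protein in 50 mM phosphate buffer pH 7.4 with 5 mM MgCl2. Compound at 25 μM final, reaction started with 1 mM β-NADPH, 30 min at 37 °C, stopped with propanol. Control was deactivated microsomes without NADPH. Reversed-phase HPLC with fluorene internal standard. Reported as % remaining versus control, quadruplicate.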

GM15850 [3] = experiment: Increase in total intracellular ATP levels in FRDA patient derived lymphocyte GM15850 grown in galactose medium at 1 uM after 48 hrs by luciferin-luciferase reaction based bioluminescence assay relative to control; format: functional, Homo sapiens
Summary of the method: (§2)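 Cells at 2 × 10^5 cells/mL in glucose-free RPMI with 25 mM galactose, 10% dialyzed FBS and 2 mM glutamine. Compound exposure 48 h at 37 °C, 5% CO2. Total ATP read by luciferin-luciferase bioluminescence. Expressed as % of untreated control, mean of at least three independent runs; Student's t-test, p ≤ 0.05 versus vehicle.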

GM15850 [4] = experiment: Inhibition of DEM-induced collapse of mitochondrial membrane potential in FRDA patient derived lymphocyte GM15850 assessed as intact mitochondrial membrane potential at 1000 nM pre-incubated for 16 hrs followed by DEM addition for 120 mins by TMRM dye based flow cytometry (reference value: 91.3 %); format: functional, Homo sapiens; parameters: scale not given: the % may be the effect or the level left; summary of the method: as §1
GM15850 [5] = experiment: Effect on mitochondrial membrane potential in FRDA patient derived lymphocyte GM15850 incubated for 16 hrs by TMRM dye based flow cytometry; format: cell-based; details: human, gm15850, 16 h
GM15850 [6] = experiment: Inhibition of DEM-induced collapse of mitochondrial membrane potential in FRDA patient derived lymphocyte GM15850 assessed as intact mitochondrial membrane potential pre-incubated for 16 hrs followed by DEM addition for 120 mins by TMRM dye based flow cytometry; format: functional, cell-based; details: Homo sapiens; summary of the method: as §1
GM15850 [7] = experiment: Increase in total intracellular ATP levels in FRDA patient derived lymphocyte GM15850 grown in galactose medium at 5 uM after 48 hrs by luciferin-luciferase reaction based bioluminescence assay relative to control; format: functional, Homo sapiens; summary of the method: as §2
GM15850 [8] = experiment: Antioxidant activity in FRDA patient derived lymphocyte GM15850 assessed as inhibition of DEM-induced lipid peroxidation at 0.1 to 1 uM pre-incubated for 16 hrs followed by DEM addition for 120 mins by C11-BODIPY581/591 probe based flow cytometry relative to control; format: functional, cell-based; details: Homo sapiens
Summary of the method: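 Cells seeded at 5 × 10^5 cells/mL in RPMI-1640 with 15% fetal calf serum and 2 mM glutamine. Compounds added 16 h at 37 °C, 5% CO2. Then 1 μM C11-BODIPY581/591 in phenol red-free medium, 30 min in the dark. 5 mM DEM for 120 min, PBS wash, FL1-H read (488 nm excitation). 10,000 events. Green median fluorescence reported as % of DEM-treated control, n = 3.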

GM15850 [9] = experiment: Inhibition of DEM-induced collapse of mitochondrial membrane potential in FRDA patient derived lymphocyte GM15850 assessed as intact mitochondrial membrane potential at 100 nM pre-incubated for 16 hrs followed by DEM addition for 120 mins by TMRM dye based flow cytometry (reference value: 91.3 %); format: functional, Homo sapiens; parameters: scale not given: the % may be the effect or the level left; summary of the method: as §1
GM15850 [10] = experiment: Antioxidant activity in FRDA patient derived lymphocyte GM15850 assessed as suppression of DEM-induced intracellular ROS levels at 100 nM pre-incubated for 16 hrs followed by DEM addition for 80 mins by DCFH-DA probe based flow cytometry; format: functional, cell-based; details: Homo sapiens
Summary of the method: (§3)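 Cells (5 × 10^5) pretreated with compound 16 h at 37 °C, then 5 mM DEM for 80 min. Washed, then 10 μM DCFH-DA in PBS with 20 mM glucose for 25 min at 37 °C in the dark. DCF read on FL1-H, 10,000 events. Median fluorescence given as % of DEM-treated control. Duplicates, three independent runs.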

GM15850 [11] = experiment: Increase in total intracellular ATP levels in FRDA patient derived lymphocyte GM15850 grown in galactose medium at 20 uM after 48 hrs by luciferin-luciferase reaction based bioluminescence assay relative to control; format: functional, Homo sapiens; summary of the method: as §2
GM15850 [12] = experiment: Cytoprotective activity against DEM induced oxidative stress in FRDA patient derived lymphocyte GM15850 assessed as cell viability at 0.1 uM pre-incubated for 16 hrs followed by DEM addition for 6 hrs by calcein AM/EthD-1 staining based flow cytometry; format: functional; details: Homo sapiens
Summary of the method: (§4)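 Seeding 5 × 10^5 cells/mL, compound for 16 h at 37 °C, then 5 mM DEM for 6 h. Cells washed, resuspended in PBS with 25 mM galactose. Stained with 0.1 μM calcein AM and 0.1 μM EthD-1, 15 min at 37 °C in the dark. FL1-H/FL2-H read, 10,000 events. Viability relative to DMSO vehicle control.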

GM15850 [13] = experiment: Cytoprotective activity against DEM induced oxidative stress in FRDA patient derived lymphocyte GM15850 assessed as cell viability at 0.5 uM pre-incubated for 16 hrs followed by DEM addition for 6 hrs by calcein AM/EthD-1 staining based flow cytometry; format: functional; details: Homo sapiens; summary of the method: as §4
GM15850 [14] = experiment: Antioxidant activity in FRDA patient derived lymphocyte GM15850 assessed as suppression of DEM-induced intracellular ROS levels pre-incubated for 16 hrs followed by DEM addition for 80 mins by DCFH-DA probe based flow cytometry; format: functional, cell-based; details: Homo sapiens; summary of the method: as §3
GM15850 [15] = experiment: Antioxidant activity in FRDA patient derived lymphocyte GM15850 assessed as suppression of DEM-induced intracellular ROS levels at 2.5 uM pre-incubated for 16 hrs followed by DEM addition for 80 mins by DCFH-DA probe based flow cytometry; format: functional, cell-based; details: Homo sapiens; summary of the method: as §3
GM15850 [16] = experiment: Increase in total intracellular ATP levels in FRDA patient derived lymphocyte GM15850 grown in galactose medium after 48 hrs by luciferin-luciferase reaction based bioluminescence assay; format: functional, cell-based; details: Homo sapiens; summary of the method: as §2

| Structure (SMILES) | remaining at 0.5 h, 25 µM [2] [%] | Activity (GM15850 [16]) | Activity (GM15850 [1]) [%] | Activity (GM15850 [3]) [%] | Activity (GM15850 [4]) [%] | Activity (GM15850 [5]) | Activity (GM15850 [6]) | Activity (GM15850 [7]) [%] | Activity (GM15850 [8]) | Activity (GM15850 [9]) [%] | Activity (GM15850 [10]) | Activity (GM15850 [11]) [%] | Activity (GM15850 [12]) | Activity (GM15850 [13]) | Activity (GM15850 [14]) | Activity (GM15850 [15]) |
| --- | --- | --- | --- | --- | --- | --- | --- | --- | --- | --- | --- | --- | --- | --- | --- | --- |
| CCCCCCCCCCCCCCCCc1nc(N2CCC2)nc(OC2CCC2)c1O | 65 | – | 83.4 | 98 | 66.6 | Non-Toxic | Dose-dependent effect | 112 | inactive | 55 | inactive | 103 | inactive | inactive | Dose-dependent effect | Active |
| CCCCCCCCCCCCCCCOc1nc(N2CCC2)nc(C)c1O | 62 | Dose-dependent effect | 77.2 | 96 | 82.7 | Non-Toxic | Dose-dependent effect | 68 | Active | 88.9 | Active | 11 | inactive | Active | – | – |
| CCCCCCCCCCCCCCCCc1nc(N2CCCCC2)nc(OC2CCC2)c1O | 72 | – | 62.3 | 99 | 32.4 | Non-Toxic | Dose-dependent effect | 106 | inactive | 7.8 | inactive | 100 | inactive | inactive | Dose-dependent effect | Active |
| CCCCCCCCCCCCCCCCc1nc(N2CCCC2)nc(OC2CCC2)c1O | 72 | – | 70.4 | 98 | 52.3 | Non-Toxic | Dose-dependent effect | 107 | inactive | 42.5 | inactive | 102 | inactive | inactive | Dose-dependent effect | Active |

Second part, led by results:

| remaining at 0.5 h, 25 µM [2] [%] | Activity (GM15850 [16]) | Structure (SMILES) | Activity (GM15850 [1]) [%] | Activity (GM15850 [3]) [%] | Activity (GM15850 [4]) [%] | Activity (GM15850 [5]) | Activity (GM15850 [6]) | Activity (GM15850 [7]) [%] | Activity (GM15850 [8]) | Activity (GM15850 [9]) [%] | Activity (GM15850 [10]) | Activity (GM15850 [11]) [%] | Activity (GM15850 [12]) | Activity (GM15850 [13]) | Activity (GM15850 [14]) | Activity (GM15850 [15]) |
| --- | --- | --- | --- | --- | --- | --- | --- | --- | --- | --- | --- | --- | --- | --- | --- | --- |
| 54 | – | CCCCCCCCCCCCCCCCc1nc(N2CCC2)nc(OCC)c1O | 88 | 100 | 87.6 | Non-Toxic | Dose-dependent effect | 108 | Active | 88.9 | Active | 96 | inactive | Active | – | – |
| 76 | – | CCCCCCCCCCCCCCCCc1nc(N2CCC2)nc(OC(C)C)c1O | 87.5 | 106 | 90.4 | Non-Toxic | Dose-dependent effect | 109 | Active | 91.5 | Active | 95 | inactive | Active | – | – |
| 58 | – | CCCCCCCCCCCCCCCCc1nc(N2CCC2)nc(OC)c1O | 86.8 | 102 | 88.8 | Non-Toxic | Dose-dependent effect | 109 | Active | 90.5 | Active | 74 | inactive | Active | – | – |
| 57 | – | CCCCCCCCCCCCCCCCc1nc(N2CCC2)nc(C)c1O | 83.3 | 109 | 86.5 | Non-Toxic | Dose-dependent effect | 98 | Active | 91.1 | Active | 60 | inactive | Active | – | – |
| 46 | – | CCCCCCCCCCCCCCCCc1nc(N(C)C)nc(OC)c1O | 85.8 | 115 | 88.3 | Non-Toxic | Dose-dependent effect | 107 | Active | 92 | Active | 88 | inactive | – | – | – |
